PostGolgi ctrl = growth of the yeast control strain, post-Golgi counter-screen; efflux-deficient yeast background strain, growth absorbance A615, 16 h; inhibition, % at 10 µM; AID 738; hit rate 5% among 98,000
Ecoli tolC = E. coli tolC mutant growth inhibition. E. coli BW25113 tolC mutant growth, OD615. growth inhibition, % at 10 µM (by protocol). hit rate 2.2% among 65,000. AID 573;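 active = growth inhibition at or above a cutoff equal to the mean over every tested compound plus 3 SD, cut at about 60% in these data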;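 also: growth measured after 20 h incubation at 37 °C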
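Test system: E. coli BW25113 ΔtolC::kan bacteria; incubation: 37 °C, 20 h exposure; medium: LB broth supplemented with 50 µg/mL kanamycin; read-out basis: percent growth inhibition; signal: A615 absorbance measurement; compound: 10 µM final, single dose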
HER2 expr 66K = inhibitors of human Her2 kinase expression. hit rate 0.69% among 65,000. SKBR-3 HER2 protein level, AlphaScreen, 18-24 h; active compounds read low. P04626. HER2 level % of control, % at 10 µM;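 active = HER2 level under 5% of the carrier-only control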;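 also: 100% = DMSO carrier and 0% = 500 nM PU-H71 HSP90 inhibitor; lower value means stronger loss of Her2 protein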
E coli WT exp = growth inhibitors of E. coli BW25113 wild type. OD600 absorbance. AID 710. hit rate 0.15% among 98,000. growth inhibition, % at 100 µM;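 active = growth inhibition above about 50% at one test dose, limit read from the data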;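 also: growth measured after 20 h incubation at 37 °C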
PostGolgi yeast = growth inhibition of a yeast mutant, post-Golgi transport screen. post-Golgi transport phenotypic cell assay. inhibition, % at 10 µM. hit rate 0.9% among 98,000;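 also: yeast cells grown in 1536-well plates; yeast grown about 18 h at 30C before absorbance read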
* hit, by the source's call; / = no result given. Most compounds without a hit are left out; they make up all but 6.6% or so of the library. Rule as the data show it, unless noted: active = inhibition above about 30%; inactive = the rest.

SMILES | PostGolgi ctrl | Ecoli tolC | HER2 expr 66K | E coli WT exp | PostGolgi yeast
O=C(COc1ccc(Cl)cc1)Nc1ccccc1N1CCOCC1 | 9.9 | -3.7 | 117.2 | -6.0 | 6.3
O=C(c1cccc(COc2ccc(Cl)cc2Cl)c1)N1CCN(c2ccccn2)CC1 | 68.1* | 86.5* | 73.8 | -37.0 | 3.6
O=C(CCC(=O)c1cccs1)OCC(=O)c1ccc(Cl)s1 | 14.0 | 6.8 | 70.0 | 10.0 | 2.4
CCOC(=O)c1cnn(CCOC(=O)Cc2cccs2)c1NC(=O)Cc1cccs1 | 2.8 | -9.9 | 97.5 | 2.0 | 7.4
O=C(N/N=C/c1c[nH]c2ccccc12)c1ccn(Cc2ccc(Cl)cc2Cl)n1 | 9.8 | / | / | -5.0 | 5.6
Cc1cc(C)n2nc(-c3sccc3-n3cccc3)cc2n1 | 35.1* | / | / | 0.0 | -9.8
CCN(CC)C(=O)CSC1=Nc2ccccc2C2=NC(Cc3c[nH]c4ccccc34)C(=O)N12 (configuration not stated) | 34.4* | 2.0 | 118.3 | 4.0 | -7.6
CCc1ccc(N(C(=O)c2csnn2)C(C(=O)NC(C)(C)C)c2ccncc2)cc1 (configuration not stated) | -1.7 | / | / | -1.0 | 35.0*
CCCCOc1ccc(-c2nnn(C(C)C(=O)OCC)n2)cc1 (configuration not stated) | 3.5 | 35.2 | 125.8 | 13.0 | 8.2
CC(C)CN(CC(C)C)C(=O)Cc1coc2ccc3ccccc3c12 | 13.9 | / | / | 3.0 | -10.6
COC(=O)CCCCCC(CCC(=O)OC)NC(C)=O (configuration not stated) | -8.9 | -0.9 | 103.8 | 5.0 | -2.6
CCNC(=O)n1nccc1C(C)Oc1ccc(Cl)cc1 (configuration not stated) | 6.6 | / | / | 6.0 | 3.4
O=C1c2ccccc2C(=O)N1CCCc1nc(-c2ccncc2)no1 | 36.0* | / | / | -6.0 | 1.1
Cc1ccccc1NC1=C/C(=N\S(=O)(=O)c2cccs2)c2ccccc2C1=O | 101.3* | / | / | -1.0 | 107.5*
Cn1c(=O)[nH]c(=O)c2c1nc(N1CCOCC1)n2CCCSc1ncccn1 | 8.4 | -22.3 | 81.7 | -2.0 | 0.6
O=C(CSc1n[nH]c(-c2ccco2)n1)N1c2ccccc2Sc2ccccc21 | 15.1 | 73.2* | 82.0 | 0.0 | 2.2
Cc1cc(N2CCN(C(=O)c3ccco3)CC2)n2nc(-c3cccc(F)c3)cc2n1 | 46.8* | -2.3 | 89.4 | 4.0 | -7.2
CCOC(=O)c1cnn(-c2nc(SC)nc3sc4c(c23)CCCC4)c1N | 76.3* | / | / | -31.0 | 8.0
Cc1cc(C2C(C#N)=C(N)OC3=C2C(=O)CCC3)c(C)s1 (configuration not stated) | 15.2 | / | / | 3.0 | 8.6
COc1cccc(-n2cnc3scc(-c4cccs4)c3c2=O)c1 | 0.7 | 26.2 | 103.0 | -9.0 | -3.1
CCOC(=O)c1ccc(N=c2sc(C(=O)OC)cc(=O)n2Cc2ccco2)cc1 | 56.8* | 13.0 | 2.9* | -26.0 | 1.2
Cc1ccc(Cn2c(=O)c3c(nc4n3CCCN4Cc3ccccc3)n(C)c2=O)cc1 | 38.5* | -9.5 | 42.3 | 0.0 | 5.7
COc1cccc(CNC(=O)C2CCC(CNS(=O)(=O)c3cccc4nsnc34)CC2)c1 (configuration not stated) | 14.5 | / | / | 3.0 | 0.2
CC(=O)N1c2ccccc2C(C)(c2ccccc2)CC1(C)C (configuration not stated) | 15.4 | / | / | 2.0 | -4.7
CCN(CC)Cc1nc2c(c(=O)[nH]1)C1(CCCC1)Cc1ccccc1-2 | 15.2 | / | / | 14.0 | -1.8
SMILES | PostGolgi ctrl | Ecoli tolC | HER2 expr 66K | E coli WT exp | PostGolgi yeast
COc1ccc(NC(C)=O)cc1NC(=O)CCn1c(=O)sc2ccccc21 | / | -7.0 | 94.8 | / | /
NC(=S)N/N=C/c1ccc(-c2cc(Cl)cc(Cl)c2)o1 | 68.0* | / | / | 5.0 | 29.8
C=C(C)COc1ccc(-c2[nH]ncc2Oc2ccccc2OCC)c(O)c1 | 19.3 | 100.0* | -17.1* | 9.0 | 49.0*
CCC(Sc1nnc(-c2ccc(C)c(Cl)c2)n1CC)C(=O)Nc1nccs1 (configuration not stated) | 22.1 | 81.0* | 110.5 | 14.0 | -2.9
CCOC(=O)c1cc(NC(=O)c2c(C)noc2C)cc(C(=O)OCC)c1 | 11.1 | 12.3 | 105.0 | -3.0 | -13.0
O=S(=O)(NCC(c1cccnc1)N1CCN(c2ccccc2F)CC1)c1cccs1 (configuration not stated) | 34.7* | / | / | -4.0 | 61.7*
CCOC(=O)C(=CNc1cc(C)nn1-c1ccc(Cl)cc1)C(=O)OCC | 40.1* | / | / | -10.0 | 2.4
CN(C1CCCCC1)S(=O)(=O)c1ccc(NC(=O)C2CCCCC2)cc1 | 63.0* | / | / | 2.0 | -6.2
O=C(N/N=C/c1ccc(F)cc1)c1sccc1OCc1ccc(F)cc1 | 34.0* | / | / | 2.0 | 5.9
CCOC(=O)CCNC(C(=O)OCC)c1ccccc1 (configuration not stated) | -4.0 | / | / | -1.0 | -1.6
Cc1ccc(S(=O)(=O)N(CC(=O)N/N=C/c2cccc3c2OCCO3)c2ccccc2F)cc1 | -1.4 | / | / | -9.0 | 23.1
O=C1C2C3C=CC(C3)C2C(=O)N1/N=C/c1cc(Br)cc([N+](=O)[O-])c1O (configuration not stated) | 3.9 | / | / | 11.0 | -1.6
O=C(OCc1ccccc1)c1cn(-c2ccccc2)nc1-c1ccncc1 | 37.0* | / | / | -11.0 | 21.9
CS(=O)(=O)N(CCc1ccccc1)CC(N)=O | 7.3 | -9.3 | 88.5 | 4.0 | -4.3
CC1(C)OC(=O)C(=CNC(Cc2c[nH]c3ccccc23)C(=O)O)C(=O)O1 (configuration not stated) | -7.3 | -16.3 | 88.2 | 2.0 | -6.6
COc1ccc(S(=O)(=O)N(C)CC(=O)NCCC2=CCCCC2)cc1C | 18.2 | / | / | -2.0 | 1.4
C(=C\c1ccccc1)/CN1CCN(C(c2ccccc2)c2ccccc2)CC1 | / | 5.9 | 73.4 | / | /
CC(C)c1[nH]nc2c1C(Cc1ccccc1)C(C#N)=C(N)O2 (configuration not stated) | 10.2 | 25.9 | 84.4 | 14.0 | -3.3
Cc1cc2oc(C(=O)N(Cc3ccccc3)C3CCS(=O)(=O)C3)cc(=O)c2cc1Cl (configuration not stated) | 5.0 | / | / | -12.0 | -1.3
O=C(c1ccc(Cl)cc1)c1cc(-c2ccccn2)c(N2CCOCC2)s1 | 48.8* | / | / | -10.0 | 3.7
CC1C/C(=C/c2cccn2C)C(=O)/C(=C/c2cccn2C)C1 (configuration not stated) | 40.7* | / | / | 3.0 | 12.0
Cc1cccc(NC(=O)CSc2nnc(-c3ccccc3C)o2)c1 | -3.1 | -13.1 | 84.7 | -8.0 | -2.0
O=S(=O)(Nc1ccc2c(c1)OCO2)c1ccc(Br)s1 | 11.5 | 49.6 | 99.4 | 25.0 | 2.0
COC(=O)C1=CN(CCCN2CCCC2=O)C=C(C(=O)OC)C1c1ccccc1C(F)(F)F | 3.5 | -1.6 | 101.0 | 5.0 | 35.6*
COc1cc(C=O)c(Br)cc1OC1CCCC1 | 33.7* | / | / | 3.0 | 3.4
